The values below come from ChEMBL document CHEMBL4400543, “Identification and Characterization of AES-135, a Hydroxamic Acid-Based HDAC Inhibitor That Prolongs Survival in an Orthotopic Mouse Model of Pancreatic Cancer” (J Med Chem, 2019).

In data set [1] the target is Histone deacetylase 4 (Homo sapiens) (UniProt P56524). The data set is described as follows: Inhibition of recombinant human HDAC4 expressed in SF9 baculoviral system at 10 uM using FAM-labeled acetylated peptide as substrate by EMSA relative to control.
Data set [2] can be described thus: Clearance in NSG mouse at 20 mg/kg, ip administered as single dose by HPLC-MS/MS analysis. It counts as ADME, organism-based. As to conditions: in vivo. The procedure, abridged: (§1)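 NSG mice given a single 20 mg/kg IP dose in Cremophor EL/EtOH (1:1, 4% final volume)/sterile saline. Tail-vein blood at 0.5, 1, 2, 4, 8 and 24 h, n = 2. Drug quantified in serum/plasma. Half-life and clearance calculated assuming 100% bioavailability.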

Data set [3] in a line: Cytotoxicity against mouse KPC monolayer cells assessed as reduction in tumor spheroid intensity after 72 hrs by Alamar Blue assay. It is filed as functional, cell-based. In a few lines: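 Monolayer proliferation of STR-authenticated, mycoplasma-checked patient-derived PDAC lines and mouse KPC cells. Plated at 2000 cells/well, treated 72 h, read by alamarBlue. At least triplicate, n = 3–5.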
Background: Alamar Blue is a resazurin reagent that responds to reducing activity.

Data set [4] can be described thus: Selectivity ratio of IC50 for human CAF19 cells to IC50 for human Pa03C cells.
For data set [5], the system named is Pa03C. The data set is described as follows: Cytotoxicity against human Pa03C cells assessed as reduction in tumor spheroid intensity after 72 hrs by Alamar Blue assay. It is filed as functional, cell-based. In a few lines:
(§2)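 3D spheroids of patient-derived PDAC cells (tomato red) alone or with CAF19 cells, plus CAF cultures. Imaging read-outs: area is the μ2 of objects above a tomato red intensity threshold; intensity is summed red or green pixel fluorescence after background removal. n = 3–5.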

A short description of data set [6]: Drug uptake in NSG mouse serum at 40 mg/kg, ip administered daily for 5 days by HPLC-MS/MS analysis. It is filed as ADME, organism-based. The note with it: read-out: Drug uptake. In a few lines: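 NSG mice dosed IP once daily for 5 days at 10 or 40 mg/kg, n = 6. Blood collected 5 h after the final injection for serum drug concentration, reported ± SD.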
Data set [7] in a line: Cytotoxicity against human […] cells assessed as reduction in tumor spheroid area after 72 hrs by Alamar Blue assay. It is filed as cell-based. The procedure, abridged: as §2
Data set [8] deals with Pa03C. The data set is described as follows: Cytotoxicity against human Pa03C cells assessed as reduction in tumor spheroid area after 72 hrs in presence of human CAF19 cells by Alamar Blue assay. It counts as functional, cell-based. The procedure, abridged: as §2
Data set [9] deals with Polyamine deacetylase HDAC10 (Homo sapiens) (UniProt Q969S8). Kind of data set: Inhibition of recombinant human HDAC10 expressed in SF9 baculoviral system at 10 uM using FAM-labeled acetylated peptide as substrate by EMSA relative to control. The procedure, abridged: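 Full-length recombinant human HDACs from an Sf9 baculovirus system. Single-point screen at 10 μM by microfluidic mobility-shift assay with FAM-labeled acetylated peptide substrate. Buffer: 100 mM HEPES pH 7.5, 25 mM KCl, 0.1% BSA, 0.01% Triton X-100, 1% DMSO. % inhibition from product/(substrate + product) against no-inhibitor and no-enzyme controls.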

A short description of data set [10]: Lipophilicity, log D of the compound at pH 7.4 by LC-ESI MS analysis. It counts as physicochemical. As to conditions: buffer. The procedure, abridged:
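Partitioning measured in a 1-octanol/phosphate-buffered saline system at pH 7.4.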

Data set [11] is described as follows: Drug uptake in NSG mouse serum at 20 mg/kg, ip administered as single dose and measured at 4 hrs by HPLC-MS/MS analysis. It is filed as ADME, organism-based. The note with it: read-out: Drug uptake. The procedure, abridged: as §1
A short description of data set [12]: Stability of the compound in DMSO at 10 mM after 25 hrs in presence of reduced L-glutathione by HPLC analysis. The note with it: 10000 µM. It is filed as physicochemical. The procedure, abridged: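 A 10 mM DMSO stock was mixed with 100-fold excess reduced glutathione in HEPES buffer, pH 7.4. Samples were analysed by reversed-phase HPLC at regular intervals, with UV at 254 nm. Decay of the parent compound was followed as loss of its peak area.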

The target of data set [13] is Signal transducer and activator of transcription 3 (Homo sapiens) (UniProt P40763). Kind of data set: Inhibition of STAT3 phosphorylation at S727 residue in human BTSC 143EF cells at 1 to 10 uM after 24 hrs by Western blot method. It is filed as cell-based. The procedure, abridged: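 BTSCs dissociated to single cells and treated with drug or DMSO. Lysed in RIPA buffer with protease inhibitors. 20 μg lysate run on SDS-PAGE and transferred to nitrocellulose. Blocked in 5% milk, primary antibody overnight at 4 °C, then HRP secondary for 1 h.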

Data set [14] can be described thus: Bioavailability in NSG mouse at 20 mg/kg, ip administered as single dose by HPLC-MS/MS analysis. It counts as ADME, organism-based. As to conditions: in vivo.
A short description of data set [15]: Cmax in NSG mouse at 20 mg/kg, ip administered as single dose and measured at 0.5 hrs by HPLC-MS/MS analysis. It counts as ADME, organism-based. Further details: dose 20 mg/kg, route intraperitoneal. As to conditions: in vivo. The procedure, abridged: as §1
Data set [16] addresses Histone deacetylase 8 (Homo sapiens) (UniProt Q9BY41). The data set is described as follows: Inhibition of recombinant human HDAC8 expressed in SF9 baculoviral system at 10 uM using FAM-labeled acetylated peptide as substrate by EMSA relative to control. The procedure, abridged: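 Single-point screen at 10 μM compound, using full-length recombinant human enzyme expressed in Sf9 cells. Buffer was HEPES pH 7.5 with KCl, BSA and Triton X-100, and 1% DMSO. Final enzyme was 0.5 nM for HDAC3, 60 nM for HDAC6 and 5.0 nM for HDAC8, with 1 μM FAM-acetylated peptide. Percent inhibition was derived from the product sum ratio relative to DMSO-only (0%) and no-enzyme (100%) controls.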

Another data set has as its system Panc1005. Kind of data set: Cytotoxicity against human Panc 10.05 cells assessed as reduction in tumor spheroid intensity after 72 hrs by Alamar Blue assay. The note with it: Panc1005, 72 h. It counts as functional, cell-based. The procedure, abridged:
as §2

A short description of data set [17]: Antitumor activity against mouse KPC cells allografted in immunocompetent C57BI/6 mouse assessed as mean survival time at 50 mg/kg, ip administered daily for 5 days per week for 1 month starting on day 7 post implantation (reference value: 29.5 days). It counts as functional.

For orientation: inhibition means the percentage by which the read-out fell short of the control. One may read the CL/F as clearance divided by bioavailability, as obtained after extravascular dosing. One may read the IC50 as the concentration needed to halve the response being measured. By logD is commonly meant lipophilicity at a set pH, counting ionised and neutral species. One may read the bioavailability as the share of a dose that reaches the circulation, judged against a reference dose that is usually intravenous. A low value points to poor availability. As usually defined, the Cmax is the peak of the concentration-time curve.

Active and inactive are the calls of the source.

Sequence of Signal transducer and activator of transcription 3 (Homo sapiens) (P40763 whole entry): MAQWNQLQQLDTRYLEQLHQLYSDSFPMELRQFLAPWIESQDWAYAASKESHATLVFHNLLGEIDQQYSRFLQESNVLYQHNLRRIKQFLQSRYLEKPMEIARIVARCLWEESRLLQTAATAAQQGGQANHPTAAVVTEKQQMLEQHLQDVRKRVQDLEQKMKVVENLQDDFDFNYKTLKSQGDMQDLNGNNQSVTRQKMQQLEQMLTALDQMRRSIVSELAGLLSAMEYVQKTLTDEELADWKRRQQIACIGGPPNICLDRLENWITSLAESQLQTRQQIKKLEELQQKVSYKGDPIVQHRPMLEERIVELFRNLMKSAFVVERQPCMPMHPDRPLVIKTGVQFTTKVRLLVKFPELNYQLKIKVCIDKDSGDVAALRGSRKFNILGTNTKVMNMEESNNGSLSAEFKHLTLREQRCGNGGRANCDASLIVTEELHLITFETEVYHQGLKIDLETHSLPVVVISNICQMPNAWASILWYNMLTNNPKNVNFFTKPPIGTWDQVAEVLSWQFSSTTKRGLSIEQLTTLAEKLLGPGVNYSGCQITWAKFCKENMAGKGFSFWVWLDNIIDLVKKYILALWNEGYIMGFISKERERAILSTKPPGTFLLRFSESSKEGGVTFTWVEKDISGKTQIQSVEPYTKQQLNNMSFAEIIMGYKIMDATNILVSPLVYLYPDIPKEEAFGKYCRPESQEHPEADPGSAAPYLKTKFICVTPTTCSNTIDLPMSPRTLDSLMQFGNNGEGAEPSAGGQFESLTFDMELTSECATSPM
Sequence of Histone deacetylase 4 (Homo sapiens) (P56524 whole entry): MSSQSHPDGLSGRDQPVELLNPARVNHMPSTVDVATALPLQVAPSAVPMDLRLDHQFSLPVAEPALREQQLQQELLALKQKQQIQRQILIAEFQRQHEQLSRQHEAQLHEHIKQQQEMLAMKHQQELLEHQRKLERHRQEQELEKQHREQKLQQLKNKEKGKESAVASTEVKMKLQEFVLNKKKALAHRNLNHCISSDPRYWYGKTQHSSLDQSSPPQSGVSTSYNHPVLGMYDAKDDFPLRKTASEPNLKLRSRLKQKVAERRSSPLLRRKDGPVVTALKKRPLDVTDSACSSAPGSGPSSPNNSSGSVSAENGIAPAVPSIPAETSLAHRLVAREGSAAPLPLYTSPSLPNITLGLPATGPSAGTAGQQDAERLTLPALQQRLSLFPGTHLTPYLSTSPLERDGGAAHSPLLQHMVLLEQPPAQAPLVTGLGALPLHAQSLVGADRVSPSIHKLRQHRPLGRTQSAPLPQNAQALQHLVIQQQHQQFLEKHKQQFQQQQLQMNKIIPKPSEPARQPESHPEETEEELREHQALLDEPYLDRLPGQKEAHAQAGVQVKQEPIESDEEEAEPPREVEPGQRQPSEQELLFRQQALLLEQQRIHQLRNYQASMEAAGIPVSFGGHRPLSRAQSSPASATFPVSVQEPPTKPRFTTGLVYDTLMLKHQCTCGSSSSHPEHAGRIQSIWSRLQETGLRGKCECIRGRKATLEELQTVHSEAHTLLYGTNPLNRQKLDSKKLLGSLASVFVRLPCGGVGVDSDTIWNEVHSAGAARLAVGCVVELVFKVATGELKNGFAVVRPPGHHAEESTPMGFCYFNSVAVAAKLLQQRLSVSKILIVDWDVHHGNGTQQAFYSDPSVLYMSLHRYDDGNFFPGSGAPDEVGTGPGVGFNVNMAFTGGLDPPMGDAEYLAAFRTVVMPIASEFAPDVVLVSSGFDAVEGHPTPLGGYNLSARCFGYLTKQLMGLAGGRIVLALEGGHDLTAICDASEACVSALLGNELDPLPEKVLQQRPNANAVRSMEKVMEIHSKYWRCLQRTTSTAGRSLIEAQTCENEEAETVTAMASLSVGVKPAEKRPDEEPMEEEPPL
Sequence of Histone deacetylase 8 (Homo sapiens) (Q9BY41 whole entry): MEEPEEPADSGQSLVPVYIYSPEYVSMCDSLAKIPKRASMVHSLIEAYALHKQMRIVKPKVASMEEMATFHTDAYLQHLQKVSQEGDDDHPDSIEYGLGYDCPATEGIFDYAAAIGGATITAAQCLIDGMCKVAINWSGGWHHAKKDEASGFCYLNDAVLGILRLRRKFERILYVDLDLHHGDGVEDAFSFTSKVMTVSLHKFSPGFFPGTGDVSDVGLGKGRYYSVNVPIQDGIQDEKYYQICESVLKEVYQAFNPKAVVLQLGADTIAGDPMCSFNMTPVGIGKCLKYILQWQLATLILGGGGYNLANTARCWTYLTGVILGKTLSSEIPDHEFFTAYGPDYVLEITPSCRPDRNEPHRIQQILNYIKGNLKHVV
Sequence of Polyamine deacetylase HDAC10 (Homo sapiens) (Q969S8 whole entry): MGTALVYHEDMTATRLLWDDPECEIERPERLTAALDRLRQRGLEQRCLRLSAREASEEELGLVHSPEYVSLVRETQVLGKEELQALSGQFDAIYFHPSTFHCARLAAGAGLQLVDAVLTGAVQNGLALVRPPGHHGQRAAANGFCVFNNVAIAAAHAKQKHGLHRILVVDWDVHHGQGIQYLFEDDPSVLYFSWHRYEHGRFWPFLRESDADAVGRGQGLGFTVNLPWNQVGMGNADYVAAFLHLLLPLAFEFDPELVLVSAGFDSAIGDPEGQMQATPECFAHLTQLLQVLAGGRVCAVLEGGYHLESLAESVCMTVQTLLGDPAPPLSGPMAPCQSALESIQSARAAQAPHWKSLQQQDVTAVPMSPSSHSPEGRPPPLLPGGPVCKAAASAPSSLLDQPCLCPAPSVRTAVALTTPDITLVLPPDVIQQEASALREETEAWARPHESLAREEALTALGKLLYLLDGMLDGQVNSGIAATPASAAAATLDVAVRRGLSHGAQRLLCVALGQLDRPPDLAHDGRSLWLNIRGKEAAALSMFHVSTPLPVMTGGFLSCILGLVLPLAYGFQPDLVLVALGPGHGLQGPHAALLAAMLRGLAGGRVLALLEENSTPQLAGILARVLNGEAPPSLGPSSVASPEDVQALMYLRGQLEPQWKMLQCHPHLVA

As to `CC(C)(C)c1ccc(CN(C(=O)CN(Cc2c(F)c(F)c(F)c(F)c2F)S(=O)(=O)c2ccc(F)cc2)c2ccc(C(=O)NO)cc2)cc1`, the values for the inhibition in data set [1], in data set [9] and in data set [16] were 15%, 70% and 94%, respectively. In data set [2], this compound had a CL/F of 0.0667 mL/min. Further, the IC50 in [3] is 1300 nM; with Pa03C [5] it was 1330 nM; in data set [7], 4700 to 7800 nM; in the data set on Pa03C [8], 1410 nM; with Panc1005 it was 600 nM. Further, the “Ratio IC50” value in [4] is given as 5 - 6. Moreover, in data set [6], the concentration at 120 h was 2.64 µM. The compound further returned a pH-dependent lipophilicity (logD) in data set [10] of 4.15. Further, the concentration at 4 h in [11] amounted to 3660 ng/mL. In addition, the Stability result in [12] is given as “Stable”. Also, the inhibition entry in data set [13] is “inactive”. In addition, the bioavailability in data set [14] came out at 100%. The compound further returned a Cmax in data set [15] of 10.7 µM. Further, in data set [17], the MST was 36.5 days.
